Active and inactive are the calls of the source. No cut-off for these calls is given here. Residues, ends and D or L forms follow the SMILES beside them. *: point of attachment. X1 = CC(C)CCC[C@@H](C)[C@H]1CCC2C3CC=C4C[C@H](SC[C@@H]5CCN6CC[C@@H](CSCC(=O)*)NC6=N5)CC[C@]4(C)C3CC[C@@]21C; X3 = CC(C)(C)[Si](OC[C@@H]1CCN2CC[C@@H](COC(=O)CCCCC(=O)*)NC2=N1)(c1ccccc1)c1ccccc1; X5 = CC(C)(C)[Si](OC[C@@H]1CCN2CC[C@@H](CNC(=O)CCCCC(=O)*)NC2=N1)(c1ccccc1)c1ccccc1; X2 = CC(C)(C)[Si](OCC1CCN2CCC(CSCC(=O)*)NC2=N1)(c1ccccc1)c1ccccc1; X4 = O=C(CCCCC(=O)*)OC[C@@H]1CCN2CC[C@@H](CO)N=C2N1; X6 = O=C(CCCCC(=O)*)NC[C@@H]1CCN2CC[C@@H](CO)N=C2N1; OBn = c1ccc(CO*)cc1; Bn = c1ccc(C*)cc1
Experiments:
[1] = target: Human immunodeficiency virus type 1 protease (Human immunodeficiency virus 1) (UniProt Q72874); experiment: Competitive inhibition against HIV-1 Protease
[2] = target: Human immunodeficiency virus type 1 protease (Human immunodeficiency virus 1, UniProt Q72874); experiment: In vitro inhibitory activity against HIV-1 Protease
In short: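 Recombinant HIV-1 PR expressed in E. coli (pET9c-PR). Fluorogenic DABCYL-γ-abu-[…]EDANS substrate 5.2 μM, enzyme 7.5 nM, in 100 mM sodium acetate, 1 mM EDTA, 1 M NaCl, pH 4.7, 30 °C, 3% DMSO final. Fluorescence read at ex 340/em 490 nm. IC50 fitted from % inhibition across 0.5–28 μM inhibitor. Ki derived by Zhang's method using 1.88–28 nM enzyme.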

[3] = target: Human immunodeficiency virus type 1 protease (Human immunodeficiency virus 1) (UniProt Q72874); experiment: Dimerization inhibition against HIV-1 Protease
In short: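 Recombinant HIV-1 PR expressed in E. coli (pET9c-PR). Hydrolysis of DABCYL-γ-abu-[…]EDANS (5.2 μM) was followed by fluorescence (ex 340/em 490 nm) in 100 mM sodium acetate, 1 mM EDTA, 1 M NaCl, pH 4.7, 30 °C, with 3% DMSO final. Initial rates were taken at ≥7 enzyme levels (1.88–28 nM) per inhibitor concentration. Kic/Kid were obtained by Zhang's method from [E]0/√vi vs √vi plots.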

[4] = target: Human immunodeficiency virus type 1 protease (Human immunodeficiency virus 1) (UniProt Q72874); experiment: Inhibitory activity against HIV-1 Protease at 28 uM
[5] = target: Human immunodeficiency virus type 1 protease (Human immunodeficiency virus 1) (UniProt Q72874); experiment: Inhibitory activity against HIV-1 Protease at 14 uM
[6] = target: Human immunodeficiency virus type 1 protease (Human immunodeficiency virus 1) (UniProt Q72874); experiment: In vitro inhibitory activity against HIV-1 Protease; No inhibition

SMILES	IC50 [2]	Kid [3]	further results
CC[C@H](C)[C@H](NC(=O)CNC(=O)CSCC1CCN2CCC(CO[Si](c3ccccc3)(c3ccccc3)C(C)(C)C)N=C2N1)C(=O)N[C@@H](CO)C(=O)N[C@@H](Cc1ccc(O)cc1)C(=O)N[C@@H](CC(N)=O)C(=O)N[C@@H](CC(C)C)C(=O)OC (some centres undefined) (X2-GISYNL-OMe)	5 µM	–	Kic [1]: 6 µM
CC(C)C[C@H](NC(=O)[C@@H](NC(=O)[C@H](C)NC(=O)CNC(=O)CSCC1CCN2CCC(CO[Si](c3ccccc3)(c3ccccc3)C(C)(C)C)N=C2N1)[C@@H](C)OCc1ccccc1)C(=O)N[C@@H](CC(N)=O)C(=O)N[C@@H](Cc1ccccc1)C(=O)OCc1ccccc1 (stereo in doubt; 6'(R,R)) [listing 1 of 2 here]	–	0.15 µM	–
COC(=O)[C@H](Cc1ccccc1)NC(=O)[C@H](CC(N)=O)NC(=O)[C@H](CC(C)C)NC(=O)[C@@H](NC(=O)[C@H](C)NC(=O)CCCCC(=O)NC[C@@H]1CCN2CC[C@@H](CO[Si](c3ccccc3)(c3ccccc3)C(C)(C)C)N=C2N1)[C@@H](C)O (X5-ATLNF-OMe)	–	–	inhibition [4]: 28%
CC(C)CCC[C@@H](C)[C@H]1CCC2C3CC=C4C[C@H](SC[C@@H]5CCN6CC[C@@H](CSCC(=O)NCC(=O)N[C@@H](C)C(=O)N[C@H](C(=O)N[C@@H](CC(C)C)C(=O)N[C@@H](CC(N)=O)C(=O)N[C@@H](Cc7ccccc7)C(=O)OCc7ccccc7)[C@@H](C)OCc7ccccc7)NC6=N5)CC[C@]4(C)C3CC[C@@]21C (some centres undefined) (X1-GAT(Bn)LNF-OBn)	3 µM	0.4 µM	Kic [1]: 0.4 µM
COC(=O)[C@H](Cc1ccccc1)NC(=O)[C@H](CC(N)=O)NC(=O)[C@H](CC(C)C)NC(=O)[C@@H](NC(=O)[C@H](C)NC(=O)CCCCC(=O)OC[C@@H]1CCN2CC[C@@H](CO[Si](c3ccccc3)(c3ccccc3)C(C)(C)C)N=C2N1)[C@@H](C)O (X3-ATLNF-OMe)	1.9 µM	0.55 µM	–
CC(C)C[C@H](NC(=O)[C@@H](NC(=O)[C@H](C)NC(=O)CNC(=O)CSCC1CCN2CCC(CO[Si](c3ccccc3)(c3ccccc3)C(C)(C)C)N=C2N1)[C@@H](C)OCc1ccccc1)C(=O)N[C@@H](CC(N)=O)C(=O)N[C@@H](Cc1ccccc1)C(=O)O (some centres undefined) (X2-GAT(Bn)LNF-OH)	11 µM	–	–
CC(C)C[C@H](NC(=O)[C@@H](NC(=O)[C@H](C)NC(=O)CNC(=O)CSCC1CCN2CCC(CO[Si](c3ccccc3)(c3ccccc3)C(C)(C)C)N=C2N1)[C@@H](C)OCc1ccccc1)C(=O)N[C@@H](CC(N)=O)C(=O)N[C@@H](Cc1ccccc1)C(=O)OCc1ccccc1 (stereo in doubt; 6'(R,R)) [listing 2 of 2 here]	2 µM	–	–
CC[C@H](C)[C@H](NC(=O)[C@H](C)NC(=O)CSCC1CCN2CCC(CO[Si](c3ccccc3)(c3ccccc3)C(C)(C)C)N=C2N1)C(=O)N[C@H](C(=O)N[C@@H](CC(C)C)C(=O)N[C@@H](Cc1c[nH]c2ccccc12)C(=O)OC)[C@@H](C)OCc1ccccc1 (some centres undefined) (X2-AIT(Bn)LW-OMe)	5 µM	6.5 µM	–
CC(C)C[C@H](NC(=O)[C@@H](NC(=O)[C@H](C)NC(=O)CNC(=O)CSCC1CCN2CCC(CO[Si](c3ccccc3)(c3ccccc3)C(C)(C)C)N=C2N1)[C@@H](C)OCc1ccccc1)C(=O)N[C@@H](CC(N)=O)C(=O)N[C@@H](Cc1ccccc1)C(=O)OCc1ccccc1 (stereo in doubt; 6 (S,S)) [listing 1 of 2 here]	1.6 µM	–	–
CC(C)C[C@H](NC(=O)[C@@H](NC(=O)[C@H](C)NC(=O)CNC(=O)CSCC1CCN2CCC(CO[Si](c3ccccc3)(c3ccccc3)C(C)(C)C)N=C2N1)[C@@H](C)OCc1ccccc1)C(=O)N[C@@H](CC(N)=O)C(=O)N[C@@H](Cc1ccccc1)C(=O)OCc1ccccc1 (stereo in doubt; 6 (S,S)) [listing 2 of 2 here]	–	0.15 µM	–
COC(=O)[C@H](Cc1ccccc1)NC(=O)[C@H](CC(N)=O)NC(=O)[C@H](CC(C)C)NC(=O)[C@@H](NC(=O)[C@H](C)NC(=O)CCCCC(=O)OC[C@@H]1CCN2CC[C@@H](CO)N=C2N1)[C@@H](C)O (X4-ATLNF-OMe)	–	–	inhibition [5]: 28%
COC(=O)[C@H](Cc1ccccc1)NC(=O)[C@H](CC(N)=O)NC(=O)[C@H](CC(C)C)NC(=O)[C@@H](NC(=O)[C@H](C)NC(=O)CCCCC(=O)NC[C@@H]1CCN2CC[C@@H](CO)N=C2N1)[C@@H](C)O (X6-ATLNF-OMe)	–	–	NI [6]: inactive
CC[C@H](C)[C@H](NC(=O)CNC(=O)CSCC1CCN2CCC(CO[Si](c3ccccc3)(c3ccccc3)C(C)(C)C)N=C2N1)C(=O)N[C@@H](COCc1ccccc1)C(=O)N[C@@H](Cc1ccc(OCc2ccccc2)cc1)C(=O)N[C@@H](CC(N)=O)C(=O)N[C@@H](CC(C)C)C(=O)OC (some centres undefined) (X2-GIS(Bn)Y(Bn)NL-OMe)	3.3 µM	0.29 µM	–

Reference: ChEMBL document CHEMBL1145908 (J Med Chem, 2003)
